Laboratory results as given in ChEMBL document CHEMBL4229525, “Anti-angiogenic and anticancer effects of baicalein derivatives based on transgenic zebrafish model” (Bioorg Med Chem, 2018).
Activity calls are given as the source filed them. The calls are words filed in the database; no cut-off is given here.

What was measured:
[1] = organism: Danio rerio; assay: Antiangiogenic activity in 24 to 72 hrs post fertilized zebra fish embryo harboring fli1:EGFP after 48 hrs by fluorescence microscopic analysis; type: functional
Procedure, shortened: (§1)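 Tg(fli1:EGFP) zebrafish: 20 dechorionated 24 hpf embryos per group in 1 mL embryo water with compound (1, 5, 10, 25, 50, 75, 100, 150, 200 μM), 28.5 °C for 48 h. Embryos anaesthetised in 0.016% tricaine; ISVs imaged by fluorescence microscopy at 72 hpf and scored for vessel defects and overall morphology. SU5416 positive control.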

[2] = organism: Danio rerio; assay: Toxicity in 24 to 72 hrs post fertilized zebra fish embryo harboring fli1:EGFP; type: organism-based; conditions: zebrafish, in vivo
Procedure, shortened: (§2)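 Dechorionated Tg(fli1:EGFP) embryos at 24 hpf, 20 per group, were kept in 1 mL embryo water with compound at 28.5 °C for a further 48 h. Compound was tested at 1, 5, 10, 25, 50, 75, 100, 150 and 200 μM. At 72 hpf, embryos anaesthetised with 0.016% tricaine had their ISVs imaged by fluorescence microscopy, with SU5416 as positive control. Definitions used: LOEC is anti-angiogenic effect in most larvae; LOTC is lowest toxic concentration; LC100 is total embryo lethality. TI = LOTC/LOEC; AI = LC100/LOEC.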

[3] = Toxicity index, ratio of MTC for 24 to 72 hrs post fertilized zebra fish embryo harboring fli1:EGFP to MEC for antiangiogenic activity in 24 to 72 hrs post fertilized zebra fish embryo harboring fli1:EGFP; type: organism-based, Danio rerio; conditions: fli1:EGFP transgenic, zebrafish, in vivo; procedure, shortened: as §2
[4] = Antiangiogenic index, ratio of LC100 for 24 to 72 hrs post fertilized zebra fish embryo harboring fli1:EGFP to MEC for antiangiogenic activity in 24 to 72 hrs post fertilized zebra fish embryo harboring fli1:EGFP; type: toxicity, organism-based, Danio rerio; conditions: fli1:EGFP transgenic, zebrafish, in vivo; procedure, shortened: as §2
[5] = organism: Danio rerio; assay: Antiangiogenic activity in 48 hrs post fertilized zebra fish embryo harboring fli1:EGFP assessed as inhibition of intersegmental vessel formation by fluorescence microscopic analysis; type: functional, organism-based; procedure, shortened: as §1
[6] = organism: Danio rerio; assay: Antiangiogenic activity in 48 hrs post fertilized zebra fish embryo harboring fli1:EGFP assessed as inhibition of intersegmental vessel formation at 50 uM by fluorescence microscopic analysis; type: functional; procedure, shortened: as §1
[7] = organism: Danio rerio; assay: Antiangiogenic activity in 48 hrs post fertilized zebra fish embryo harboring fli1:EGFP assessed as inhibition of dorsal long axis blood vessel formation at 50 uM by fluorescence microscopic analysis; type: functional; procedure, shortened: as §1
[8] = organism: Danio rerio; assay: Toxicity in 48 hrs post fertilized zebra fish embryo harboring fli1:EGFP assessed as morphological changes at 5 to 50 uM; type: organism-based; conditions: zebrafish, in vivo; procedure, shortened: as §1
[9] = organism: Danio rerio; assay: Antiangiogenic activity in 48 hrs post fertilized zebra fish embryo harboring fli1:EGFP assessed as changes in blood vessel formation at late stage embryos by fluorescence microscopic analysis; type: functional, organism-based; procedure, shortened: as §1
[10] = tested on: HUVEC; assay: Cytotoxicity against HUVEC assessed as inhibition of cell proliferation after 48 hrs by CCK8 assay; type: cell-based, Homo sapiens
Procedure, shortened: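 HUVECs were seeded at 3000/well in EGM-2 and allowed 12 h to attach, then exposed 48 h to compound (5–50 μM) or 0.1% DMSO vehicle. Growth was read by CCK-8 absorbance at 450 nm, in triplicate, and IC50 was calculated from the concentration–response data.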

[11] = tested on: HUVEC; assay: Antimigratory activity in HUVEC at 25 uM after 8 hrs by crystal violet staining based Boyden chamber assay relative to control; type: functional, Homo sapiens
Procedure, shortened: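 Boyden chamber with 8 μm pores, 8000 HUVECs/well, compound or vehicle in the top chamber, 8 h migration. Non-migrated cells removed by swab; migrated cells fixed in 100% methanol, stained with 0.05% crystal violet and counted manually in four random fields per well. Three replicate wells; % inhibition relative to control set at 100%; mean ± SEM, n=3.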

[12] = tested on: HUVEC; assay: Antiangiogenic activity in HUVEC assessed as inhibition of capillary-like tube formation after 12 hrs by matrigel-based microscopic analysis; type: functional, cell-based; conditions: Homo sapiens
Procedure, shortened: (§3)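 Growth-factor-reduced Matrigel solidified 120 min at 37 °C; 2×10⁴ HUVECs/well in EGM-2 with compound or 2 μM SU5416, 12 h. Networks imaged at 100× and tube length quantified in four random fields; mean ± SEM, n=3.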

[13] = tested on: HUVEC; assay: Antiangiogenic activity in HUVEC assessed as inhibition of capillary-like tube formation at 25 uM after 12 hrs by matrigel-based microscopic analysis; type: functional; conditions: Homo sapiens; procedure, shortened: as §3
[14] = tested on: HUVEC; assay: Antiangiogenic activity in HUVEC assessed as inhibition of capillary-like tube formation at 50 uM after 12 hrs by matrigel-based microscopic analysis; type: functional; conditions: Homo sapiens; procedure, shortened: as §3
[15] = tested on: HUVEC; assay: Antiangiogenic activity in HUVEC assessed as inhibition of capillary-like tube formation at 100 uM after 12 hrs by matrigel-based microscopic analysis; type: functional; conditions: Homo sapiens; procedure, shortened: as §3
[16] = tested on: A549; assay: Antiproliferative activity against human A549 cells after 48 hrs by MTT assay; type: functional, cell-based; conditions: A549, 48 h
Procedure, shortened: (§4)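 A549 or L929 fibroblasts seeded at 4×10⁴ cells/mL in DMEM with 10% FBS, 5% horse serum and penicillin/streptomycin, 37 °C, 5% CO₂. After 24 h, compound added for 48 h. MTT read at 570 nm; viability = OD treated/OD untreated ×100%; mean ± SD.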

[17] = tested on: L929; assay: Cytotoxicity against mouse L929 cells after 48 hrs by MTT assay; type: functional, cell-based; conditions: L929, 48 h; procedure, shortened: as §4
[18] = tested on: A549; assay: Induction of apoptosis in human A549 cells assessed as live cells at 1 uM after 48 hrs by Annexin-V-FITC/propidium iodide staining based flow cytometry (reference value: 75.2%); type: functional
Procedure, shortened: (§5)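 A549 cells, 2×10⁵/well, were cultured for 24 h at 37 °C, 5% CO₂, then treated 48 h with 1, 4 or 8 μM compound. Staining used annexin V-FITC and PI, 30 min at 25 °C, followed by flow cytometry; Q3 was counted as early apoptotic and Q2 as late apoptotic.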

[19] = tested on: A549; assay: Induction of apoptosis in human A549 cells assessed as early apoptotic cells at 1 uM after 48 hrs by Annexin-V-FITC/propidium iodide staining based flow cytometry (reference value: 15.2%); type: functional; procedure, shortened: as §5
[20] = tested on: A549; assay: Induction of apoptosis in human A549 cells assessed as late apoptotic cells at 1 uM after 48 hrs by Annexin-V-FITC/propidium iodide staining based flow cytometry (reference value: 4.05%); type: functional; procedure, shortened: as §5
[21] = tested on: A549; assay: Induction of apoptosis in human A549 cells assessed as necrotic cells at 1 uM after 48 hrs by Annexin-V-FITC/propidium iodide staining based flow cytometry (reference value: 5.45%); type: functional; procedure, shortened: as §5
[22] = tested on: A549; assay: Induction of apoptosis in human A549 cells assessed as live cells at 4 uM after 48 hrs by Annexin-V-FITC/propidium iodide staining based flow cytometry (reference value: 75.2%); type: functional; procedure, shortened: as §5
[23] = tested on: A549; assay: Induction of apoptosis in human A549 cells assessed as early apoptotic cells at 4 uM after 48 hrs by Annexin-V-FITC/propidium iodide staining based flow cytometry (reference value: 15.2%); type: functional; procedure, shortened: as §5
[24] = tested on: A549; assay: Induction of apoptosis in human A549 cells assessed as late apoptotic cells at 4 uM after 48 hrs by Annexin-V-FITC/propidium iodide staining based flow cytometry (reference value: 4.05%); type: functional; procedure, shortened: as §5
[25] = tested on: A549; assay: Induction of apoptosis in human A549 cells assessed as necrotic cells at 4 uM after 48 hrs by Annexin-V-FITC/propidium iodide staining based flow cytometry (reference value: 5.45%); type: functional; procedure, shortened: as §5
[26] = tested on: A549; assay: Induction of apoptosis in human A549 cells assessed as live cells at 8 uM after 48 hrs by Annexin-V-FITC/propidium iodide staining based flow cytometry (reference value: 75.2%); type: functional; procedure, shortened: as §5
[27] = tested on: A549; assay: Induction of apoptosis in human A549 cells assessed as early apoptotic cells at 8 uM after 48 hrs by Annexin-V-FITC/propidium iodide staining based flow cytometry (reference value: 15.2%); type: functional; procedure, shortened: as §5
[28] = tested on: A549; assay: Induction of apoptosis in human A549 cells assessed as late apoptotic cells at 8 uM after 48 hrs by Annexin-V-FITC/propidium iodide staining based flow cytometry (reference value: 4.05%); type: functional; procedure, shortened: as §5
[29] = tested on: A549; assay: Induction of apoptosis in human A549 cells assessed as necrotic cells at 8 uM after 48 hrs by Annexin-V-FITC/propidium iodide staining based flow cytometry (reference value: 5.45%); type: functional; procedure, shortened: as §5
[30] = tested on: A549; assay: Induction of apoptosis in human A549 cells assessed as caspase-3 activation at 1 to 8 uM by Ac-DEVD-pNA substrate based assay; type: functional, cell-based
Procedure, shortened: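 A549 lysates were spun at 15,000 rpm for 15 min at 4 °C. Then 110 µg protein was mixed with reaction buffer and Ac-DEVD-pNA substrate (2 mM stock) and incubated 3 h at 37 °C. Caspase-3 activity was measured as released pNA at 405 nm.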

Question: Which MEC [1] does the source give for `O=C(COc1c(OCc2ccccc2)cc2oc(-c3ccccc3)cc(=O)c2c1O)N1CCNCC1` here?
Answer: Its MEC is 5 µM.

Question: What about the LC100 [2] of the same molecule?
Answer: The LC100 was 100 µM.

Question: And the MTC [2]?
Answer: Its MTC is 25 µM.

Question: And the selectivity ratio [3]?
Answer: Its selectivity ratio is 5.

Question: And the selectivity ratio [4]?
Answer: Its selectivity ratio is 20.

Question: And the inhibition [5]?
Answer: The inhibition was “Dose-dependent effect”.

Question: And the “inhibition (INH)” value [6]?
Answer: The value was 100%.

Question: And the “inhibition (INH)” value [7]?
Answer: The value was 100%.

Question: And the Activity [8]?
Answer: The Activity was “Non-Toxic”.

Question: What about the Activity [9] of the same molecule?
Answer: The Activity was “inactive”.

Question: And the IC50 ([10]; Homo sapiens, HUVEC)?
Answer: Its IC50 is 57.1 µM.

Question: What about the “inhibition (INH)” value ([10]; human, huvec) of the same molecule?
Answer: Its value is “Dose-dependent effect”.

Question: And the Activity [11]?
Answer: The Activity was “<=50%”.

Question: And the inhibition [12]?
Answer: The inhibition was “Dose-dependent effect”.

Question: And the inhibition at 25 µM [13]?
Answer: Its inhibition at 25 µM is 24.9%.

Question: What about the inhibition at 50 µM [14] of the same molecule?
Answer: Its inhibition at 50 µM is 54.2%.

Question: What about the inhibition at 100 µM [15] of the same molecule?
Answer: The inhibition at 100 µM was 72.6%.

Question: And the IC50 [16]?
Answer: The IC50 was 4.73 µM.

Question: And the IC50 [17]?
Answer: The IC50 was 19.1 µM.

Question: What about the Activity [18] of the same molecule?
Answer: Its Activity is 36.2%.

Question: And the Activity [19]?
Answer: Its Activity is 32.9%.

Question: And the Activity [20]?
Answer: The Activity was 23%.

Question: And the Activity [21]?
Answer: Its Activity is 7.92%.

Question: What about the Activity [22] of the same molecule?
Answer: The Activity was 22.4%.

Question: What about the Activity [23] of the same molecule?
Answer: The Activity was 36.3%.

Question: What about the Activity [24] of the same molecule?
Answer: Its Activity is 36%.

Question: And the Activity [25]?
Answer: Its Activity is 5.4%.

Question: What about the Activity [26] of the same molecule?
Answer: The Activity was 10.2%.

Question: And the Activity [27]?
Answer: The Activity was 22.5%.

Question: What about the Activity [28] of the same molecule?
Answer: Its Activity is 62.1%.

Question: What about the Activity [29] of the same molecule?
Answer: Its Activity is 2.15%.

Question: And the Activity [30]?
Answer: The Activity was “Active”.
